{"source": "ChEMBL document CHEMBL1770131", "about": "“Radiosynthesis and preliminary evaluation of 4-[18F]fluoro-N-[4-[6-(isopropylamino)pyrimidin-4-yl]-1,3-thiazol-2-yl]-N-methylbenzamide as a new positron emission tomography ligand for metabotropic glutamate receptor subtype 1” (Bioorg Med Chem Lett, 2011)", "conditions_in_all_cases": "1 M, tested as the 18F-labelled form", "key": {"[1]": {"target": "Metabotropic glutamate receptor 1 (Rattus norvegicus) (UniProt P23385)", "sequence (P23385 19-1199 limits assumed)": "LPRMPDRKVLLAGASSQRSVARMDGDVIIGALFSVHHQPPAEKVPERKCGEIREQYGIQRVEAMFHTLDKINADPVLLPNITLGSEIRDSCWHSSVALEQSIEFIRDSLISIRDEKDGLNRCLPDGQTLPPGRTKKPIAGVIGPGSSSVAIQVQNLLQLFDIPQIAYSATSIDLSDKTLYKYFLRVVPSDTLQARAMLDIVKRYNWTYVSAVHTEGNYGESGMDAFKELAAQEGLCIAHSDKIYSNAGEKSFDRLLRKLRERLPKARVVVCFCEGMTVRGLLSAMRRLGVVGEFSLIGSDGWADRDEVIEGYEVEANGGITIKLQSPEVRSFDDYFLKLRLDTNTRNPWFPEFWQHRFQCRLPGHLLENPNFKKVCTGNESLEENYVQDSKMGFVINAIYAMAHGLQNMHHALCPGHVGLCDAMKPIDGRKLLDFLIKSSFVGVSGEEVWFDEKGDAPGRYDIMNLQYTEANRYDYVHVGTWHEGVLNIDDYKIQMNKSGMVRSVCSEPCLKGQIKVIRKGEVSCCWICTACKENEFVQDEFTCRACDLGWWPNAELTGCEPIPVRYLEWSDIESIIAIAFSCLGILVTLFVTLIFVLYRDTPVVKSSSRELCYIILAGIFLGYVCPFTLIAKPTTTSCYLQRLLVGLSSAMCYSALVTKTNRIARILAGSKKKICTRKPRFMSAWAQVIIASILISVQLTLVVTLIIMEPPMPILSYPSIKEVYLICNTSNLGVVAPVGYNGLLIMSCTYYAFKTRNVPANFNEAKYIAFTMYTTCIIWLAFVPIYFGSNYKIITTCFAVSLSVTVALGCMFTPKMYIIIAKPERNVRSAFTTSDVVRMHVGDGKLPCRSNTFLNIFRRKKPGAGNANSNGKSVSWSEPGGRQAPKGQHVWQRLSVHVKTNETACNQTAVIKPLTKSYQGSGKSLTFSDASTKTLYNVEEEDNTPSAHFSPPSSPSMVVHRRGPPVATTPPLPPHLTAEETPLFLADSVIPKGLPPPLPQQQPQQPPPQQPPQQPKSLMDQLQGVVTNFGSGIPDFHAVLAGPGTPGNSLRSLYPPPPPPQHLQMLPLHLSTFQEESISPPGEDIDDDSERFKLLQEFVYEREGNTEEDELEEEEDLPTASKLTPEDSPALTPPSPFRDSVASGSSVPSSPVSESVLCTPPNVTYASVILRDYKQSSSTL", "assay": "Binding affinity to mGluR1 in rat hippocampus at 1 MBq/ml after 30 mins by autoradiography in presence of 1 uM of mGluR5 antagonist MPEP", "type": "tissue-based", "method_in_brief": "(§1)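 Rat brain sections pre-incubated 3 × 5 min at room temperature in Tris-HCl (50 mM, pH 7.4, 1.2 mM MgCl2, 2 mM CaCl2). Then incubated 30 min at room temperature in fresh buffer with radioligand (1 MBq/mL; in saline with 5% ethanol and Tween80), with or without 1 µM unlabeled ligand, JNJ16259685 or MPEP. Washed 3 × 5 min in cold buffer, dipped in cold water, air-dried, exposed to imaging plate.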"}, "[2]": {"target": "Metabotropic glutamate receptor 1 (Rattus norvegicus) (UniProt P23385)", "assay": "Binding affinity to mGluR1 in rat whole brain at 1 MBq/ml after 30 mins by autoradiography in presence of 1 uM non-radiolabeled compound", "method_in_brief": "as §1"}, "[3]": {"target": "Metabotropic glutamate receptor 1 (Rattus norvegicus) (UniProt P23385)", "assay": "Binding affinity to mGluR1 in rat cerebellum at 1 MBq/ml after 30 mins by autoradiography", "type": "tissue-based", "method_in_brief": "as §1"}, "[4]": {"target": "Metabotropic glutamate receptor 1 (Rattus norvegicus) (UniProt P23385)", "assay": "Binding affinity to mGluR1 in rat thalamus at 1 MBq/ml after 30 mins by autoradiography in presence of 1 uM non-radiolabeled compound", "type": "tissue-based", "method_in_brief": "as §1"}, "[5]": {"target": "Metabotropic glutamate receptor 1 (Rattus norvegicus) (UniProt P23385)", "assay": "Binding affinity to mGluR1 in rat cerebral cortex at 1 MBq/ml after 30 mins by autoradiography in presence of 1 uM of mGluR5 antagonist MPEP", "type": "tissue-based", "method_in_brief": "as §1"}, "[6]": {"target": "Metabotropic glutamate receptor 1 (Rattus norvegicus) (UniProt P23385)", "assay": "Binding affinity to mGluR1 in rat cerebral cortex at 1 MBq/ml after 30 mins by autoradiography", "type": "tissue-based", "method_in_brief": "as §1"}, "[7]": {"target": "Metabotropic glutamate receptor 1 (Rattus norvegicus) (UniProt P23385)", "assay": "Binding affinity to mGluR1 in rat thalamus at 1 MBq/ml after 30 mins by autoradiography in presence of 1 uM of mGluR1 antagonist JNJ16259685", "type": "tissue-based", "method_in_brief": "as §1"}, "[8]": {"target": "Metabotropic glutamate receptor 1 (Rattus norvegicus) (UniProt P23385)", "assay": "Binding affinity to mGluR1 in rat cerebral cortex at 1 MBq/ml after 30 mins by autoradiography in presence of 1 uM of mGluR1 antagonist JNJ16259685", "type": "tissue-based", "method_in_brief": "as §1"}, "[9]": {"target": "Metabotropic glutamate receptor 1 (Rattus norvegicus) (UniProt P23385)", "assay": "Binding affinity to mGluR1 in rat pons-medulla at 1 MBq/ml after 30 mins by autoradiography in presence of 1 uM of mGluR1 antagonist JNJ16259685", "method_in_brief": "as §1"}, "[10]": {"target": "Metabotropic glutamate receptor 1 (Rattus norvegicus) (UniProt P23385)", "assay": "Binding affinity to mGluR1 in rat thalamus at 1 MBq/ml after 30 mins by autoradiography", "type": "tissue-based", "method_in_brief": "as §1"}, "[11]": {"target": "Metabotropic glutamate receptor 1 (Rattus norvegicus) (UniProt P23385)", "assay": "Binding affinity to mGluR1 in rat cerebellum at 1 MBq/ml after 30 mins by autoradiography in presence of 1 uM non-radiolabeled compound", "type": "tissue-based", "method_in_brief": "as §1"}, "[12]": {"target": "Metabotropic glutamate receptor 1 (Rattus norvegicus) (UniProt P23385)", "assay": "Binding affinity to mGluR1 in rat striatum at 1 MBq/ml after 30 mins by autoradiography in presence of 1 uM of mGluR5 antagonist MPEP", "type": "tissue-based", "method_in_brief": "as §1"}, "[13]": {"target": "Metabotropic glutamate receptor 1 (Rattus norvegicus) (UniProt P23385)", "assay": "Binding affinity to mGluR1 in rat striatum at 1 MBq/ml after 30 mins by autoradiography", "type": "tissue-based", "method_in_brief": "as §1"}, "[14]": {"target": "Metabotropic glutamate receptor 1 (Rattus norvegicus) (UniProt P23385)", "assay": "Binding affinity to mGluR1 in rat whole brain at 1 MBq/ml after 30 mins by autoradiography in presence of 1 uM of mGluR1 antagonist JNJ16259685", "method_in_brief": "as §1"}, "[15]": {"target": "Metabotropic glutamate receptor 1 (Rattus norvegicus) (UniProt P23385)", "assay": "Binding affinity to mGluR1 in rat pons-medulla at 1 MBq/ml after 30 mins by autoradiography in presence of 1 uM of mGluR5 antagonist MPEP", "method_in_brief": "as §1"}, "[16]": {"target": "Metabotropic glutamate receptor 1 (Rattus norvegicus) (UniProt P23385)", "assay": "Binding affinity to mGluR1 in rat pons-medulla at 1 MBq/ml after 30 mins by autoradiography in presence of 1 uM non-radiolabeled compound", "method_in_brief": "as §1"}, "[17]": {"target": "Metabotropic glutamate receptor 1 (Rattus norvegicus) (UniProt P23385)", "assay": "Binding affinity to mGluR1 in rat hippocampus at 1 MBq/ml after 30 mins by autoradiography", "type": "tissue-based", "method_in_brief": "as §1"}, "[18]": {"target": "Metabotropic glutamate receptor 1 (Rattus norvegicus) (UniProt P23385)", "assay": "Binding affinity to mGluR1 in rat hippocampus at 1 MBq/ml after 30 mins by autoradiography in presence of 1 uM of mGluR1 antagonist JNJ16259685", "type": "tissue-based", "method_in_brief": "as §1"}, "[19]": {"target": "Metabotropic glutamate receptor 1 (Rattus norvegicus) (UniProt P23385)", "assay": "Binding affinity to mGluR1 in rat thalamus at 1 MBq/ml after 30 mins by autoradiography in presence of 1 uM of mGluR5 antagonist MPEP", "type": "tissue-based", "method_in_brief": "as §1"}, "[20]": {"target": "Metabotropic glutamate receptor 1 (Rattus norvegicus) (UniProt P23385)", "assay": "Binding affinity to mGluR1 in rat cerebellum at 1 MBq/ml after 30 mins by autoradiography in presence of 1 uM of mGluR1 antagonist JNJ16259685", "type": "tissue-based", "method_in_brief": "as §1"}, "[21]": {"target": "Metabotropic glutamate receptor 1 (Rattus norvegicus) (UniProt P23385)", "assay": "Binding affinity to mGluR1 in rat cerebral cortex at 1 MBq/ml after 30 mins by autoradiography in presence of 1 uM non-radiolabeled compound", "type": "tissue-based", "method_in_brief": "as §1"}, "[22]": {"target": "Metabotropic glutamate receptor 1 (Rattus norvegicus) (UniProt P23385)", "assay": "Binding affinity to mGluR1 in rat cerebellum at 1 MBq/ml after 30 mins by autoradiography in presence of 1 uM of mGluR5 antagonist MPEP", "type": "tissue-based", "method_in_brief": "as §1"}, "[23]": {"target": "Metabotropic glutamate receptor 1 (Rattus norvegicus) (UniProt P23385)", "assay": "Binding affinity to mGluR1 in rat pons-medulla at 1 MBq/ml after 30 mins by autoradiography", "method_in_brief": "as §1"}, "[24]": {"target": "Metabotropic glutamate receptor 1 (Rattus norvegicus) (UniProt P23385)", "assay": "Binding affinity to mGluR1 in rat striatum at 1 MBq/ml after 30 mins by autoradiography in presence of 1 uM non-radiolabeled compound", "type": "tissue-based", "method_in_brief": "as §1"}, "[25]": {"target": "Metabotropic glutamate receptor 1 (Rattus norvegicus) (UniProt P23385)", "assay": "Binding affinity to mGluR1 in rat hippocampus at 1 MBq/ml after 30 mins by autoradiography in presence of 1 uM non-radiolabeled compound", "type": "tissue-based", "method_in_brief": "as §1"}, "[26]": {"target": "Metabotropic glutamate receptor 1 (Rattus norvegicus) (UniProt P23385)", "assay": "Binding affinity to mGluR1 in rat striatum at 1 MBq/ml after 30 mins by autoradiography in presence of 1 uM of mGluR1 antagonist JNJ16259685", "type": "tissue-based", "method_in_brief": "as §1"}}, "note": "Active and inactive are the calls of the source. The rule behind the calls is not given here.", "data": [{"compound": "CC(C)Nc1cc(-c2csc(N(C)C(=O)c3ccc(F)cc3)n2)ncn1", "values": [{"measurement": "Activity", "setting": "[1]", "value": 602, "unit": "PSL/mm2"}, {"measurement": "Activity", "setting": "[2]", "value": 6.9, "unit": "PSL/mm2"}, {"measurement": "Activity", "setting": "[3]", "value": 719, "unit": "PSL/mm2"}, {"measurement": "Activity", "setting": "[4]", "value": "inactive"}, {"measurement": "Activity", "setting": "[5]", "value": 316, "unit": "PSL/mm2"}, {"measurement": "Activity", "setting": "[6]", "value": 375, "unit": "PSL/mm2"}, {"measurement": "Activity", "setting": "[7]", "value": "inactive"}, {"measurement": "Activity", "setting": "[8]", "value": "inactive"}, {"measurement": "Activity", "setting": "[9]", "value": "inactive"}, {"measurement": "Activity", "setting": "[10]", "value": 739, "unit": "PSL/mm2"}, {"measurement": "Activity", "setting": "[11]", "value": "inactive"}, {"measurement": "Activity", "setting": "[12]", "value": 497, "unit": "PSL/mm2"}, {"measurement": "Activity", "setting": "[13]", "value": 568, "unit": "PSL/mm2"}, {"measurement": "Activity", "setting": "[14]", "value": 6.7, "unit": "PSL/mm2"}, {"measurement": "Activity", "setting": "[15]", "value": 181, "unit": "PSL/mm2"}, {"measurement": "Activity", "setting": "[16]", "value": "inactive"}, {"measurement": "Activity", "setting": "[17]", "value": 680, "unit": "PSL/mm2"}, {"measurement": "Activity", "setting": "[18]", "value": "inactive"}, {"measurement": "Activity", "setting": "[19]", "value": 618, "unit": "PSL/mm2"}, {"measurement": "Activity", "setting": "[20]", "value": "inactive"}, {"measurement": "Activity", "setting": "[21]", "value": "inactive"}, {"measurement": "Activity", "setting": "[22]", "value": 683, "unit": "PSL/mm2"}, {"measurement": "Activity", "setting": "[23]", "value": 222, "unit": "PSL/mm2"}, {"measurement": "Activity", "setting": "[24]", "value": "inactive"}, {"measurement": "Activity", "setting": "[25]", "value": "inactive"}, {"measurement": "Activity", "setting": "[26]", "value": "inactive"}]}]}
